From ChEMBL document CHEMBL1914308, “N-fused imidazoles as novel anticancer agents that inhibit catalytic activity of topoisomerase IIα and induce apoptosis in G1/S phase” (J Med Chem, 2011)
Calls of active or inactive are those of the source. The calls are words filed in the database; no cut-off is given here.

Legend:
HEK293 [1] = assay: Cytotoxicity against human HEK293 cells assessed as cell survival at 12 uM after 48 hrs by MTT assay; format: functional; conditions: HEK293, 48 h, read-out: Activity
How it was run: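 MTT survival of HEK 293 and Vero cells after 48 h with compound at graded concentrations. DMEM, 10% FBS, 37 °C, 5% CO2; dilutions in DMEM from 100 mM DMSO stock, added at 60–70% confluence. Mean ± SD of three independent experiments.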

HEK293 [2] = assay: Induction of cell cycle arrest in human HEK293 cells assessed as accumulation at G2/M phase at 25 uM after 48 hrs by propidium iodide staining-based FACS analysis (reference value: 7.5 +/- 1.0%); format: functional
HEK293 [3] = assay: Induction of cell cycle arrest in human HEK293 cells assessed as accumulation at S phase at 15 uM after 48 hrs by propidium iodide staining-based FACS analysis (reference value: 16.91 +/- 1.0%); format: functional
HEK293 [4] = assay: Induction of cell cycle arrest in human HEK293 cells assessed as accumulation at G1 phase at 15 uM after 48 hrs by propidium iodide staining-based FACS analysis (reference value: 61 +/- 0.9%); format: functional
HEK293 [5] = assay: Induction of cell cycle arrest in human HEK293 cells assessed as accumulation at G1 phase at 25 uM after 48 hrs by propidium iodide staining-based FACS analysis (reference value: 61 +/- 0.9%); format: functional
HEK293 [6] = assay: Induction of cell cycle arrest in human HEK293 cells assessed as accumulation at sub-G0 phase after 48 hrs by propidium iodide staining-based FACS analysis; format: functional
HEK293 [7] = assay: Induction of apoptosis in human HEK293 cells assessed as increase in PARP cleavage product at 15 to 25 uM after 48 hrs by Western blot analysis; format: functional, cell-based
How it was run: (§1)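 Whole-cell extracts from HEK 293 cells after 48 h at graded concentrations, Western blotted for caspase-3, Bax, Bcl-XL and PARP (cleaved 86 kDa fragment); β-actin as loading control.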

HEK293 [8] = assay: Induction of apoptosis in human HEK293 cells assessed as increase in caspase 3 expression at 15 to 25 uM after 48 hrs by Western blot analysis; format: functional, cell-based; how it was run: as §1
HEK293 [9] = assay: Induction of apoptosis in human HEK293 cells assessed as decrease in Bcl-XL protein expression at 15 to 25 uM after 48 hrs by Western blot analysis; format: functional, cell-based; how it was run: as §1
HEK293 [10] = assay: Induction of apoptosis in human HEK293 cells assessed as increase in Bax protein expression at 15 to 25 uM after 48 hrs by Western blot analysis; format: functional, cell-based; how it was run: as §1
[11] = target: T1, DNA topoisomerase 2-alpha (Homo sapiens, UniProt P11388); assay: Inhibition of human topoisomerase 2 alpha-mediated decatenation of kDNA at 100 uM by agarose gel electrophoresis
How it was run: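 150 ng kDNA with 2–4 units purified human topo II and 100 μM compound in DMSO, buffer 0.5 M Tris-HCl pH 8, NaCl, MgCl2, DTT, BSA with ATP (stock buffer concentrations), 20 μL, 37 °C 30 min. Stopped with SDS, proteinase K 37 °C 15 min; 1% agarose in TAE with 0.5 μg/mL EtBr; bands quantified by densitometry; etoposide 100 μM as reference.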

[12] = target: T1, DNA topoisomerase 2-alpha; assay: Inhibition of human topoisomerase 2 alpha-mediated relaxation of pRYG plasmid DNA at 100 uM by agarose gel electrophoresis
How it was run: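 250 ng supercoiled pRYG plasmid, 2–4 units hTopoIIα, 100 μM compound, ATP-containing Tris pH 8 buffer, 20 μL, 37 °C 30 min; SDS/proteinase K stop; 1% agarose in TAE without EtBr, post-stained 0.5 μg/mL EtBr; products quantified densitometrically.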

HEK293 [13] = assay: Induction of apoptosis in human HEK293 cells assessed as apoptotic cells at 25 uM after 48 hrs by propidium iodide staining-based FACS analysis (reference value: 4.88 +/- 0.8%); format: functional
HEK293 [14] = assay: Induction of apoptosis in human HEK293 cells assessed as apoptotic cells at 15 uM after 48 hrs by propidium iodide staining-based FACS analysis (reference value: 4.88 +/- 0.8%); format: functional
HEK293 [15] = assay: Induction of cell cycle arrest in human HEK293 cells assessed as accumulation at G2/M phase at 35 uM after 48 hrs by propidium iodide staining-based FACS analysis (reference value: 7.5 +/- 1.0%); format: functional
HEK293 [16] = assay: Induction of apoptosis in human HEK293 cells assessed as increase in apoptotic nuclei at 25 uM after 48 hrs by DAPI staining-based fluorescence microscopic analysis; format: functional
How it was run: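 HEK 293 cells exposed 48 h to 0, 15, 25 or 35 μM, nuclei stained with DAPI and apoptotic nuclei counted by fluorescence imaging; three replicates.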

[17] = Cytotoxicity against human MCF10A cells assessed as cell survival at 100 uM after 48 hrs by MTT assay; format: cell-based, MCF-10A; conditions: read-out: Survival
HEK293 [18] = assay: Cytotoxicity against human HEK293 cells assessed as cell survival at 12 uM after 24 hrs by MTT assay; format: functional, cell-based
HEK293 [19] = assay: Cytotoxicity against human HEK293 cells assessed as cell survival after 48 hrs by MTT assay; format: functional; conditions: HEK293, 48 h, read-out: LC50 (the source's name)
How it was run: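 HEK 293 cells were cultured in DMEM with 10% FBS and antibiotics at 37 °C in 5% CO₂. At 60–70% confluence they were treated for 48 h with various concentrations, diluted in DMEM from 100 mM DMSO stocks. Survival was read by MTT. LC₅₀ is the concentration killing 50% of cells. Data are mean ± SD of three independent experiments.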

[20] = Anticlonogenic activity against african green monkey Vero after 48 hrs by crystal violet staining; format: ADME, cell-based; conditions: chlorocebus sabaeus, Vero cells; read-out: LC50
How it was run: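 HEK 293 and Vero cells were grown in DMEM with 10% FBS and 1% penicillin/streptomycin at 37 °C in 5% CO₂. At 60–70% confluence they were exposed for 48 h to a range of concentrations, diluted in DMEM from 100 mM DMSO stocks. Colony survival is expressed as %. Values are mean ± SD of three independent experiments; LC₅₀ is the concentration killing half the cells.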

[21] = target: T1, DNA topoisomerase 2-alpha; assay: Inhibition of topoisomerase 2 alpha-mediated DNA relaxation activity in human HEK293 cells assessed as increase in supercoiled DNA at 35 uM […] by agarose gel electrophoresis; format: cell-based
[22] = target: T1, DNA topoisomerase 2-alpha; assay: Inhibition of topoisomerase 2 alpha-mediated DNA relaxation activity in human HEK293 cells assessed as increase in supercoiled DNA at 5 to 25 uM […] by agarose gel electrophoresis; format: cell-based
[23] = target: T1, DNA topoisomerase 2-alpha; assay: Inhibition of human topoisomerase 2 alpha-mediated unwinding of supercoiled DNA assessed as DNA intercalation at 100 uM by agarose gel electrophoresis
How it was run: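 250 ng negatively supercoiled E. coli plasmid incubated 20 min at 37 °C with 1 μg/mL ethidium bromide (intercalator control), 100 μM etoposide or test compound; run on 1% agarose in TAE without EtBr, then post-stained with 0.5 μg/mL EtBr; mobility retardation scored.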

[24] = target: T1, DNA topoisomerase 2-alpha; assay: Inhibition of etoposide poisoning activity against human recombinant DNA topoisomerase 2alpha assessed as enhancement of in relaxation of supercoiled plasmid pBR322 DNA at 200 uM after 30 mins by agarose gel electrophoresis in presence of etoposide

T1 sequence (P11388 whole entry): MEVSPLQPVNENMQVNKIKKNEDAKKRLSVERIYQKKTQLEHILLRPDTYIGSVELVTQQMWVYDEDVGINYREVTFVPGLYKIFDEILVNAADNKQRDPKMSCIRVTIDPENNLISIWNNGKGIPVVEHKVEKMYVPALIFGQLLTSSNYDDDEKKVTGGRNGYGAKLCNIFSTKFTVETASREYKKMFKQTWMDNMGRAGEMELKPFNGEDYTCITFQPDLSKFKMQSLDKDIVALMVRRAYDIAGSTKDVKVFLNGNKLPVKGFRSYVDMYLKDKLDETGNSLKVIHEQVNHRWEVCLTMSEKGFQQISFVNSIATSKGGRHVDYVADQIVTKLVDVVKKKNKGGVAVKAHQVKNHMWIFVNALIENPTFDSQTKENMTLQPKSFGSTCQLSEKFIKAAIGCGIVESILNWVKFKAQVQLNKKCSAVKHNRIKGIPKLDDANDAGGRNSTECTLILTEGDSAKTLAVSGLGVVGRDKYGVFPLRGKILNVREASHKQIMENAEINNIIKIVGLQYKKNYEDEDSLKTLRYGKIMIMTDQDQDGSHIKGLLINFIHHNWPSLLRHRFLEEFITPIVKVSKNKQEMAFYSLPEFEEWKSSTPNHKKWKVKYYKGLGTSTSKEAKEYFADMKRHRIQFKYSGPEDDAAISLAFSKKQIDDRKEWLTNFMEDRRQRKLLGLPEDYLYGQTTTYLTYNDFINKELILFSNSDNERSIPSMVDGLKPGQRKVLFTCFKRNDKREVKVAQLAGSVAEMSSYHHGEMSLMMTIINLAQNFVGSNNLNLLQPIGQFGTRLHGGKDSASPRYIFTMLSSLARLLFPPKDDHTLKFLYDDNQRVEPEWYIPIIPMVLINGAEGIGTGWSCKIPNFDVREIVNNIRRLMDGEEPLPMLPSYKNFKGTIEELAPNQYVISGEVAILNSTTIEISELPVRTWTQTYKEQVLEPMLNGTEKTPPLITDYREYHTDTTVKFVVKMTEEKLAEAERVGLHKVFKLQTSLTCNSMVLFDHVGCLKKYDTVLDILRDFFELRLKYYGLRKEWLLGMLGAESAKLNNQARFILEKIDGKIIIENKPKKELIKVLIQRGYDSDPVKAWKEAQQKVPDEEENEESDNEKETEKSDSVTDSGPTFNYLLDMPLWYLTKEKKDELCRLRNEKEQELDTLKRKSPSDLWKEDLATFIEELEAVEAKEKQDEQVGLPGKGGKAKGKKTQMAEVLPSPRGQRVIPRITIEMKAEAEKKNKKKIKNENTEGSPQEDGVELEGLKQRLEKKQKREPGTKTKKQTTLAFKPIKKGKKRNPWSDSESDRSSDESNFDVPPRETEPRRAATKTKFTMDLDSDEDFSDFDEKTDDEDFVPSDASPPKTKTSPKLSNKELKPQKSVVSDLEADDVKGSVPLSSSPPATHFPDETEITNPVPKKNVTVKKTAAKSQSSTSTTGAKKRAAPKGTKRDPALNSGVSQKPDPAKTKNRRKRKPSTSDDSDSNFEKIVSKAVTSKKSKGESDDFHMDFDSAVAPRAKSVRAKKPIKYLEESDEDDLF

CC(C)(C)Nc1c(-c2ccc(C(=O)O)cc2)nc2ccccn12
viability at 12 µM (HEK293 [1]): > 50% | Activity (HEK293 [2]): 8.93% | Activity (HEK293 [3]): 13.92% | Activity (HEK293 [4]): 34.64% | Activity (HEK293 [5]): 36.64% | Activity (HEK293 [6]): Dose-dependent effect | Activity (HEK293 [7]): Active | Activity (HEK293 [8]): Active | Activity (HEK293 [9]): Active | Activity (HEK293 [10]): Active | inhibition [11]: Active | inhibition [12]: Active | Activity (HEK293 [13]): 27.46% | Activity (HEK293 [14]): 24.61% | Activity (HEK293 [15]): 5.56% | Activity (HEK293 [16]): 40% | viability at 48 h, 100 µM [17]: 75% | Activity (HEK293 [18]): Active | CC50 (HEK293 [19]): 12 µM | CC50 at 48 h [20]: 98 µM | inhibition [21]: Active | inhibition [22]: Active | inhibition [23]: inactive | inhibition [24]: inactive
